Screening data from PubChem BioAssay.
Only some compounds are listed: those with a hit (about 1.5% of all), similar ones and a draw of the others.
APJ antag – antagonists of human apelin receptor APJ, primary screen, CHO-K1 cells, beta-arrestin complementation, luminescence | P35414 | inhibition, % at 20 µM | 330,000 tested, 0.32% active | AID 2521, 2010;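 active = inhibition above about 40% at 20 µM, limit read from the data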;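 note: cells challenged with 10 nM apelin-13 agonist together with compound; plate controls were apelin-13 plus DMSO wells for no effect and DMSO wells lacking apelin-13 for full effect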
Target sequence (P35414 whole entry, looked up): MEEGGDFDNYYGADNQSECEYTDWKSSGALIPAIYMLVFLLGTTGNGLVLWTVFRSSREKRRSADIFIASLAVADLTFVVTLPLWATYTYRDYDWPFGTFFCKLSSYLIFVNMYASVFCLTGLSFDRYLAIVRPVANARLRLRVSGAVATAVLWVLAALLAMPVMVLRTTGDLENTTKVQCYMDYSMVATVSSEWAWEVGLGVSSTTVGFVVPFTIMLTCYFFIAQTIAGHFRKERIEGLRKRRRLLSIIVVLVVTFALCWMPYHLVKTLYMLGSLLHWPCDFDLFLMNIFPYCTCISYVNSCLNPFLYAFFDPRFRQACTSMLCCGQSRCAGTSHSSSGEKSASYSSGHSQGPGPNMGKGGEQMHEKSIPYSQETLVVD
APJ ag – agonists of human apelin receptor APJ, primary screen, CHO-K1 cells, PathHunter beta-arrestin, luminescence. 330,000 tested, 0.11% active. P35414. 0% DMSO wells, 100% apelin. activation, % at 20 µM. AID 2520, 2010;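 active = activation more than six SD over the plate average, tested at 20 µM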;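 note: 0% = DMSO alone and 100% = apelin-13 at 10 nM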
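Material: CHO-K1 APJ beta-arrestin complementation cell line; Input: cell density 1000 per well; Incubation: compound stimulation 90 min at 25 °C, detection 60 min; Signal: luminescence from split beta-galactosidase complementation, Galacton Star/Emerald II substrate; Controls: DMSO-only wells as negative, 10 nM Apelin-13 as positive control.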
CCR6 antagonist – CCR6 receptor antagonists, primary screen, cell-based, CHO-K1, luminescence, beta-arrestin, uHTS. C-C chemokine receptor type 6 (Homo sapiens), P51684. CHO-K1 CCR6 PathHunter beta-arrestin, CCL20-stimulated. inhibition, % at 20 µM. 340,000 tested, 0.49% active. AID 493098, 2011;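 active = compounds whose inhibition of the agonist-driven luminescence signal at 20 µM reaches about 50%, limit read from the data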;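 note: cells stimulated with CCL20 at 14 nM final; plate controls were DMSO with CCL20 for no effect and DMSO without agonist for full effect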
EBI2 block – EBI2 receptor antagonists, beta-arrestin recruitment, primary screen, cell-based, luminescence, 7a,25-OHC stimulation, uHTS | G-protein coupled receptor 183 (Homo sapiens), P32249 | 7a,25-OHC stimulated | inhibition, % at 5 µM | 360,000 tested, 0.81% active | AID 651636, 2012; in the data active = inhibition above about 38%;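 note: enzyme fragment complementation signal reports receptor beta-arrestin coupling in cells; 0% = agonist plus DMSO wells and 100% = wells without agonist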
CXCR6 block – CXCR6 receptor inhibitors, primary screen, cell-based, beta-arrestin, luminescence, CHO-K1 PathHunter, 1536-well; AID 602244, 2012; 360,000 tested, 0.36% active; inhibition, % at 20 µM; C-X-C chemokine receptor type 6 (Homo sapiens), O00574; in the data active = inhibition above about 34%, passing the limit was not always enough;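 note: antagonist mode with CXCL16 agonist at 10 nM final; 0% = 10 nM CXCL16 with DMSO and 100% = unstimulated wells without agonist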
CXCR6 confirm – CXCR6 receptor antagonists, confirmation, cell-based, single concentration, beta-arrestin, luminescence; inhibition, % at 20 µM; shares compounds with CXCR6 block; CHO-K1 CXCR6 PathHunter beta-arrestin; 700 tested, 65% active;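 active = mean inhibition over four retests above 40%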;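 note: receptor stimulated with 10 nM CXCL16 agonist; beta-galactosidase fragment complementation upon beta-arrestin recruitment to receptor; plate controls were CXCL16 plus DMSO for no effect and DMSO without CXCL16 for full effect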
* = called active by the depositor.

How did O=C1Oc2ccccc2C(=O)/C1=C\N1CCN(c2ccccc2)CC1 do in these assays?
APJ antag: 17; APJ ag: -6; CCR6 antagonist: -7; EBI2 block: 5; CXCR6 block: -1

Results for O=C(c1ccccc1NS(=O)(=O)c1cccc([N+](=O)[O-])c1)N1CCCC1 ?
APJ antag: -2; APJ ag: 6; CCR6 antagonist: 7; EBI2 block: -4; CXCR6 block: 3

What do the screens show for `CC(NC(=O)CCC(=O)NCc1ccc(F)cc1)c1ccccc1` (configuration not stated)?
APJ antag: -9; APJ ag: -3; CCR6 antagonist: 18; EBI2 block: 7; CXCR6 block: 80*; CXCR6 confirm: -4

What do the screens show for `Cc1ccc(C(=O)COC(=O)CN2C(=O)C3C4C=CC(C4)C3C2=O)cc1[N+](=O)[O-]` (configuration not stated)?
APJ antag: 38; APJ ag: -11; CCR6 antagonist: 38; EBI2 block: 1; CXCR6 block: 25

How did CC1Cc2ccccc2N1C(=S)NC(=O)c1cccc(Br)c1 (configuration not stated) do in these assays?
APJ antag: 24; APJ ag: 0; EBI2 block: -3; CXCR6 block: 48*; CXCR6 confirm: 65*

What do the screens show for `O=C(CSC1=Nc2ccccc2C2CC=NN12)NCc1ccco1` (configuration not stated)?
APJ antag: 27; APJ ag: -8; CCR6 antagonist: 24; EBI2 block: 9; CXCR6 block: 11

Results for CC(=O)OCCNc1cc(Sc2nc3ccccc3[nH]2)c2nonc2c1[N+](=O)[O-] ?
CCR6 antagonist: 103*; EBI2 block: 59*; CXCR6 block: 96*; CXCR6 confirm: 105*

How did COc1cc(/C=C/c2ccc3c(Br)cc(Br)c(O)c3n2)ccc1O do in these assays?
CCR6 antagonist: 68*; EBI2 block: 13; CXCR6 block: 42*; CXCR6 confirm: 51*

What do the screens show for `COc1ccc(-c2cc(-c3ccccc3)nc3ncnn23)cc1`?
APJ antag: 3; APJ ag: 0; CCR6 antagonist: 3; EBI2 block: 5; CXCR6 block: -1

How did CC1(C(=O)Nc2ccc3c(c2)OCO3)CC1(Cl)Cl (configuration not stated) do in these assays?
APJ antag: -43; APJ ag: 7; CCR6 antagonist: 0; EBI2 block: 7; CXCR6 block: 0

What do the screens show for `COc1ccc(-c2cc(C(=O)N3CCN(c4ccccc4OC)CC3)no2)cc1OC`?
APJ antag: -2; APJ ag: -2; CCR6 antagonist: -8; EBI2 block: 8; CXCR6 block: 2

How did O=C(O)C1CCc2sc3[nH]c(=S)n(-c4ccccc4)c(=O)c3c21 (configuration not stated) do in these assays?
APJ antag: -4; APJ ag: -6; CCR6 antagonist: 11; EBI2 block: 7; CXCR6 block: 44*; CXCR6 confirm: 20

Results for CCOc1cc(CNCCO)c(Cl)cc1OCC(=O)NCCc1ccccc1 ?
APJ antag: -7; APJ ag: -1; CCR6 antagonist: -6; EBI2 block: 8; CXCR6 block: 71*; CXCR6 confirm: 13

Results for C=C1C(=O)C23C(O)C1CCC2C12CCCC(C)(COC(C)=O)C1C(O)C3(O)OC2 (configuration not stated) ?
CCR6 antagonist: 103*; EBI2 block: 77*; CXCR6 block: 76*; CXCR6 confirm: 95*

What do the screens show for `C=C1C(=O)[C@]23C[C@H]1CCC2[C@@]1(C)C(C[C@@H]3O)[C@](C)(C(=O)OC)CC[C@@H]1OC(C)=O` (some centres not stated)?
EBI2 block: 80*; CXCR6 block: 69*; CXCR6 confirm: 89*

Results for O=C(CCC(=O)N(CC(=O)NC1CCCC1)Cc1ccc(F)cc1)Nc1nccs1 ?
APJ antag: 6; APJ ag: 1; CCR6 antagonist: -11; EBI2 block: -10; CXCR6 block: 0

Results for COc1ccc(OC)c(S(=O)(=O)NC2CCSc3ccccc32)c1 (configuration not stated) ?
APJ antag: -13; APJ ag: -1; CCR6 antagonist: 11; EBI2 block: -5; CXCR6 block: 8

How did O=C(Cc1ccccc1)N1CCC(c2ccccc2)C1 (configuration not stated) do in these assays?
APJ antag: 1; APJ ag: 1; CCR6 antagonist: 0; EBI2 block: 2; CXCR6 block: 10

What do the screens show for `CCCOc1ccc(C(=O)NNC(=S)NC(=O)c2cccs2)cc1`?
APJ antag: 10; APJ ag: -10; CCR6 antagonist: 64*; EBI2 block: 11; CXCR6 block: 53*; CXCR6 confirm: 28
